Source: ChEMBL document CHEMBL1926614, “Substituted thiazoles V. synthesis and antitumor activity of novel thiazolo[2,3-b]quinazoline and pyrido[4,3-d]thiazolo[3,2-a]pyrimidine analogues” (2012)
The source made the active and inactive calls.

Tests used:
Assay type in all cases: functional
[1] = system: K562; test: Growth inhibition of human K562 cells at 10 uM after 48 hrs by coulter counting
In short: (§1)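 Single-dose primary screen across the full NCI 60-cell-line panel. Stocks were made in DMSO and diluted in PBS to a final DMSO below 1%. Cultures at 6 × 10⁴ cells/ml were run in duplicate wells alongside PBS/DMSO vehicle controls at 37 °C in humidified 5% CO₂. Data were expressed as percent growth of treated cells.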

[2] = system: SF-539; test: Growth inhibition of human SF539 cells at 10 uM after 48 hrs by coulter counting; conditions: SF-539, 48 h, read-out: GI; in short: as §1
[3] = system: CAKI-1; test: Growth inhibition of human Caki1 cells at 10 uM after 48 hrs by coulter counting; in short: as §1
[4] = system: UO-31; test: Growth inhibition of human UO31 cells at 10 uM after 48 hrs by coulter counting
In short: (§2)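 Single-dose screen in the NCI 60 human tumor cell line panel (nine subpanels). Compounds dissolved in DMSO and diluted in phosphate buffered saline, keeping final DMSO below 1%. Added in duplicate wells to cells at 6 × 10⁴ cells/ml. Controls held PBS and DMSO at matching dilutions. Incubated at 37 °C, humidified, 5% CO₂. Reported as percent growth of treated cells.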

[5] = system: SK-MEL-2; test: Growth inhibition of human SK-MEL-2 cells at 10 uM after 48 hrs by coulter counting; in short: as §1
[6] = system: M14; test: Growth inhibition of human M14 cells at 10 uM after 48 hrs by coulter counting; in short: as §1
[7] = system: SK-MEL-5; test: Growth inhibition of human SK-MEL-5 cells at 10 uM after 48 hrs by coulter counting; in short: as §1
[8] = system: HL-60(TB); test: Growth inhibition of human HL-60(TB) cells at 10 uM after 48 hrs by coulter counting
In short: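 Test compound was dissolved in DMSO and diluted in phosphate-buffered saline to a final DMSO level below 1%. Dilutions were plated in duplicate with cell culture at 6 × 10⁴ cells/ml. Vehicle controls held PBS and DMSO at matching dilutions. Incubation was at 37 °C, humidified, under 5% CO₂. Data were reported as percent growth of treated cells.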

[9] = system: UACC-257; test: Growth inhibition of human UACC257 cells at 10 uM after 48 hrs by coulter counting; in short: as §2
[10] = system: HOP-62; test: Growth inhibition of human HOP62 cells at 10 uM after 48 hrs by coulter counting; in short: as §1
[11] = system: NCI-H522; test: Growth inhibition of human NCI-H522 cells at 10 uM after 48 hrs by coulter counting; in short: as §1
[12] = system: HCC 2998; test: Growth inhibition of human HCC2998 cells at 10 uM after 48 hrs by coulter counting; in short: as §1
[13] = system: SK-MEL-28; test: Growth inhibition of human SK-MEL-28 cells at 10 uM after 48 hrs by coulter counting; conditions: SK-MEL-28, 48 h, read-out: GI; in short: as §1
[14] = system: HT-29; test: Growth inhibition of human HT-29 cells at 10 uM after 48 hrs by coulter counting; in short: as §1
[15] = system: UACC-62; test: Growth inhibition of human UACC62 cells at 10 uM after 48 hrs by coulter counting; in short: as §2
[16] = system: U-251; test: Growth inhibition of human U251 cells at 10 uM after 48 hrs by coulter counting; in short: as §2
[17] = Cytotoxicity against human renal cancer cells after 48 hrs by coulter counting; conditions: Cancer cell lines
In short: (§3)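 NCI 60-cell-line panel covering nine tumour subpanels, tested over a 5-log dose range. Compounds were dissolved in DMSO and diluted in phosphate-buffered saline to a final DMSO below 1%. Wells held 6 × 10⁴ cells/ml and were run in duplicate. Controls contained PBS and DMSO at matching dilutions. Incubation was at 37 °C in humidified 5% CO₂. GI₅₀, TGI and LC₅₀ were reported.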

[18] = system: LOX IMVI; test: Growth inhibition of human LOXIMVI cells at 10 uM after 48 hrs by coulter counting; in short: as §1
[19] = system: EKVX; test: Growth inhibition of human EKVX cells at 10 uM after 48 hrs by coulter counting; in short: as §1
[20] = Cytotoxicity against human breast cancer cells after 48 hrs by coulter counting; conditions: Cancer cell lines; in short: as §3
[21] = Cytotoxicity against human ovarian cancer cells after 48 hrs by coulter counting; conditions: Cancer cell lines; in short: as §3
[22] = system: SR; test: Growth inhibition of human SR cells at 10 uM after 48 hrs by coulter counting; in short: as §2
[23] = system: NSCLC; test: Cytotoxicity against human NSCLC cells after 48 hrs by coulter counting; in short: as §3
[24] = system: BT-549; test: Growth inhibition of human BT549 cells at 10 uM after 48 hrs by coulter counting; in short: as §1
[25] = Growth inhibition of human NCI-322M cells at 10 uM after 48 hrs by coulter counting; conditions: read-out: GI; in short: as §1
[26] = system: NCI-H460; test: Growth inhibition of human NCI-H460 cells at 10 uM after 48 hrs by coulter counting; in short: as §1
[27] = system: NCI-H23; test: Growth inhibition of human NCI-H23 cells at 10 uM after 48 hrs by coulter counting; in short: as §1
[28] = system: ACHN; test: Growth inhibition of human ACHN cells at 10 uM after 48 hrs by coulter counting; in short: as §1
[29] = system: RPMI-8226; test: Growth inhibition of human RPMI8226 cells at 10 uM after 48 hrs by coulter counting; in short: as §1
[30] = Cytotoxicity against human CNS cancer cells after 48 hrs by coulter counting; conditions: Cancer cell lines; in short: as §3
[31] = system: DU-145; test: Growth inhibition of human DU145 cells at 10 uM after 48 hrs by coulter counting; in short: as §1
[32] = Cytotoxicity against human colon cancer cells after 48 hrs by coulter counting; conditions: Cancer cell lines; in short: as §3
[33] = system: T47D; test: Growth inhibition of human T47D cells at 10 uM after 48 hrs by coulter counting; conditions: read-out: GI; in short: as §2
[34] = system: SF-295; test: Growth inhibition of human SF295 cells at 10 uM after 48 hrs by coulter counting; in short: as §1
[35] = system: NCI/ADR-RES; test: Growth inhibition of human NCI/ADR-RES cells at 10 uM after 48 hrs by coulter counting; conditions: read-out: GI; in short: as §1
[36] = system: MOLT-4; test: Growth inhibition of human MOLT4 cells at 10 uM after 48 hrs by coulter counting; in short: as §1
[37] = system: OVCAR-4; test: Growth inhibition of human OVCAR4 cells at 10 uM after 48 hrs by coulter counting; conditions: OVCAR-4, 48 h, read-out: GI; in short: as §1
[38] = system: SNB-19; test: Growth inhibition of human SNB19 cells at 10 uM after 48 hrs by coulter counting; conditions: SNB-19, 48 h, read-out: GI; in short: as §1
[39] = system: SNB-75; test: Growth inhibition of human SNB75 cells at 10 uM after 48 hrs by coulter counting; conditions: SNB-75, 48 h, read-out: GI; in short: as §1
[40] = system: NCI-H226; test: Growth inhibition of human NCI-H226 cells at 10 uM after 48 hrs by coulter counting; in short: as §1
[41] = system: A549; test: Growth inhibition of human A549 cells at 10 uM after 48 hrs by coulter counting; in short: as §1
[42] = system: HCT-116; test: Growth inhibition of human HCT116 cells at 10 uM after 48 hrs by coulter counting; in short: as §1
[43] = system: KM12; test: Growth inhibition of human KM12 cells at 10 uM after 48 hrs by coulter counting; in short: as §1
[44] = Cytotoxicity against human prostate cancer cells after 48 hrs by coulter counting; conditions: Cancer cell lines; in short: as §3
[45] = system: MDA-MB-435; test: Growth inhibition of human MDA-MB-435 cells at 10 uM after 48 hrs by coulter counting; in short: as §1
[46] = system: MCF7; test: Growth inhibition of human MCF7 cells at 10 uM after 48 hrs by coulter counting; conditions: MCF7, 48 h, read-out: GI; in short: as §1
[47] = system: SF-268; test: Growth inhibition of human SF268 cells at 10 uM after 48 hrs by coulter counting; conditions: SF-268, 48 h, read-out: GI; in short: as §1
[48] = system: CCRF-CEM; test: Growth inhibition of human CCRF-CEM cells at 10 uM after 48 hrs by coulter counting; conditions: read-out: GI; in short: as §1
[49] = system: A498; test: Growth inhibition of human A498 cells at 10 uM after 48 hrs by coulter counting; in short: as §1
[50] = system: IGROV-1; test: Growth inhibition of human IGROV1 cells at 10 uM after 48 hrs by coulter counting; in short: as §1
[51] = Cytotoxicity against human leukemia cells after 48 hrs by coulter counting; conditions: Leukemia cell; in short: as §3
[52] = read-out: LC50 (the source's name)

COc1cc(/C=C2\CCCC3=C2N=C2SC=CN2C3c2cc(OC)c(OC)c(OC)c2)cc(OC)c1OC (stereo not given)
94.1%: inhibition of growth at 10 µM [48]
95%: inhibition of growth at 10 µM [47]
2.2 µM: GI50 [20]
79.5%: inhibition of growth at 10 µM [37]
2 µM: GI50 [44] | GI50 [51]
1.9 µM: GI50 [21]
89.7%: inhibition of growth at 10 µM [13]
2.3 µM: GI50 [23]
79%: inhibition of growth at 10 µM [38]
65%: inhibition of growth at 10 µM [39]
90.5%: inhibition of growth at 10 µM [35]
active: growth inhibition (GI) [1] | growth inhibition (GI) [3] | growth inhibition (GI) [4] | growth inhibition (GI) [5] | growth inhibition (GI) [6] | growth inhibition (GI) [7] | growth inhibition (GI) [8] | growth inhibition (GI) [9] | growth inhibition (GI) [10] | growth inhibition (GI) [11] | growth inhibition (GI) [12] | growth inhibition (GI) [14] | growth inhibition (GI) [15] | growth inhibition (GI) [16] | growth inhibition (GI) [18] | growth inhibition (GI) [19] | growth inhibition (GI) [22] | growth inhibition (GI) [24] | growth inhibition (GI) [26] | growth inhibition (GI) [27] | growth inhibition (GI) [28] | growth inhibition (GI) [29] | growth inhibition (GI) [31] | growth inhibition (GI) [34] | growth inhibition (GI) [36] | growth inhibition (GI) [40] | growth inhibition (GI) [41] | growth inhibition (GI) [42] | growth inhibition (GI) [43] | growth inhibition (GI) [45] | growth inhibition (GI) [49] | growth inhibition (GI) [50]
1.6 µM: GI50 [32]
76%: inhibition of growth at 10 µM [46]
1.8 µM: GI50 [17]
91.3%: inhibition of growth at 10 µM [2]
69%: inhibition of growth at 10 µM [33]
99.5%: inhibition of growth at 10 µM [25]
> 100 µM: LC50 (concentration giving 50% net cell kill) [17] | TGI [17] | TGI [20] | CC50 [20, 52] | TGI [21] | CC50 [21, 52] | TGI [23] | CC50 [23, 52] | LC50 [30] | TGI [30] | LC50 (concentration killing 50% of cells) [44] | TGI [44] | TGI [51] | CC50 [51, 52]
47.8 µM: GI50 [30]
